One compound from ChEMBL document CHEMBL3352586, “Pyridyl benzamides as a novel class of potent inhibitors for the kinetoplastid Trypanosoma brucei” (J Med Chem, 2014) can be followed below.

Values after ≈ are worked out from the molar mass of the structure shown.

The logD is lipophilicity at a set pH, counting ionised and neutral species. Lower therefore signals lower lipophilicity. A word on the inhibition: it is the share of the control response that was lost under treatment. A higher inhibition goes with a response far below the control.

Series [1] is described as follows: Kinetic solubility of the compound at 10 mg/ml at pH 6.5 by nephelometry. The note with it: buffer, read-out: Kinetic_solubility. The series is classed as physicochemical. In outline:
(§1)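 Kinetic solubility was read by nephelometry at pH 2 and pH 6.5 and reported as μg/mL ranges.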

Series [2] has as its system Liver microsome. Kind of series: Drug metabolism in human liver microsomes at 1 uM after 60 mins in absence of NADPH/UDPGA by LC-MS analysis. It counts as ADME. The note with it: 1 h. On the technique in general: Liver microsomes are a subcellular fraction often used to study metabolism.
Series [3] deals with Liver microsome. Kind of series: Drug metabolism in human liver microsomes assessed as M-2 formation at 10 uM after 60 mins by LC-MS analysis in presence of NADPH. The note with it: 1 h.
Series [4] has as its system Liver microsome. In words: Drug metabolism in human liver microsomes assessed as M+16(I) formation at 10 uM after 60 mins by LC-MS analysis in presence of NADPH. The note with it: 1 h.
The nature of series [5]: Plasma protein binding in human […] by chromatographic method. The series is classed as ADME, cell-free. The note with it: read-out: PPB (converted). In a few lines:
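Human plasma protein binding was estimated by a chromatographic method.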

Series [6] concerns Liver microsome. Kind of series: Intrinsic clearance in human liver microsomes at 1 uM after 60 mins by LC-MS analysis. The series is classed as ADME. The note with it: 1 h. In a few lines: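 In vitro intrinsic clearance was measured in human liver microsomes and expressed per mg protein. A hepatic extraction ratio (E_H) was predicted from the in vitro data.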
Series [7] deals with Liver microsome. Kind of series: Drug metabolism in human liver microsomes assessed as M+16(II) formation at 1 uM after 60 mins by LC-MS analysis in presence of NADPH/UDPGA. It counts as ADME. The note with it: 1 h.
Series [8] can be described thus: Kinetic solubility of the compound at 10 mg/ml at pH 2 by nephelometry. It counts as physicochemical. The note with it: buffer, read-out: Kinetic_solubility. In a few lines:
as §1

Series [9] is described as follows: Partition coefficient, log D of the compound at pH 7.4 by HPLC method. It counts as physicochemical. The note with it: octanol/water. In outline: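 Distribution coefficient at pH 7.4 was measured chromatographically.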
Series [10] has as its system Trypanosoma brucei brucei. In words: Antimicrobial activity against bloodstream form of Trypanosoma brucei brucei 427 at 10 uM after 48 hrs by alamar blue assay. It counts as functional. The note with it: Trypanosoma brucei, 427, 48 h. In general terms: Resazurin is reduced to fluorescent resorufin, in cell work by metabolically active cells.
The test system of series [11] is Liver microsome. Kind of series: Drug metabolism in human liver microsomes assessed as M+32 formation at 1 uM after 60 mins by LC-MS analysis in presence of NADPH/UDPGA. The series is classed as ADME. The note with it: 1 h.
In series [12] the test system is Liver microsome. In words: Drug metabolism in human liver microsomes assessed as M+32 formation at 10 uM after 60 mins by LC-MS analysis in presence of NADPH. The note with it: 1 h.
Series [13] has as its system Liver microsome. In words: Drug metabolism in human liver microsomes assessed as M+16(II) formation at 10 uM after 60 mins by LC-MS analysis in presence of NADPH. The note with it: 1 h.

As for `Cc1ccccc1C(=O)Nc1ccc(F)cn1`, the solubility kinetic in [1] and in series [8] was 25 µg/mL (≈ 109 µM) in each case. The Drug metabolism result is on record as “metabolite_notdetected” with Liver microsome [2]; “metabolite_detected” in the series with Liver microsome [3]; “metabolite_detected” in the series with Liver microsome [4]; “metabolite_detected” with Liver microsome [7]; “metabolite_detected” in the series with Liver microsome [11]; “metabolite_detected” in the series on Liver microsome [12]. In addition, the Drug metabolism entry in the series with Liver microsome [13] is “metabolite_detected”. The fraction unbound in series [5] is 0.44. Also, the CLint in the series with Liver microsome [6] was 43 µL/min/mg. In [9], this compound returned a logD of 2.7. In series [10], this compound registered an inhibition at 10 µM of 33%.
